Source: paper PMC9486128 (The Journal of Biological Chemistry, 2022)
Changes are numbered by the printed parent chain. Several values for one entry are separate records, joined by “and”; a condition that tells them apart may be missing. Equal values may be shown once.

Assays:
hHDAC8 [1] = biological target: T1, hHDAC8 (Homo sapiens, UniProt Q9BY41); experiment: hHDAC8 enzymatic activity inhibition; type: biochemical; settings: for enhancement in potency toward hHDAC8: NF2883 with respect to NF2453, NF2889 with respect to NF2452
T1 sequence (Q9BY41 1-377): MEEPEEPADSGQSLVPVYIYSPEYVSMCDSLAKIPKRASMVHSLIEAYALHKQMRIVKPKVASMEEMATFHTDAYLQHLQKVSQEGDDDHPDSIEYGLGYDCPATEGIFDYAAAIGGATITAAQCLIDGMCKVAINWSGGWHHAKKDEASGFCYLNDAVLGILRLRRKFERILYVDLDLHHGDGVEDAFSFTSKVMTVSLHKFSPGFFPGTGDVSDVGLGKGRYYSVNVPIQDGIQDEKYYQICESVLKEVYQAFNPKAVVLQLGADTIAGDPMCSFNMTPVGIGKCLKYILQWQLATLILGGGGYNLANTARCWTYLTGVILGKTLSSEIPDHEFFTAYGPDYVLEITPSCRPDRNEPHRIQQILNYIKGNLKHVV

[2] = tested on: S. mansoni larvae (schistosomula); experiment: ATP-based luminescence viability assay on schistosomula; type: cell-based, Schistosoma mansoni; settings: 72 h incubation, normalized to DMSO and gambogic acid 10 μM
Method in brief: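 Schistosomula of a Puerto Rican strain were made by mechanical transformation of cercariae and purified on a Percoll gradient. They were exposed at 150 per well in phenol-red-free DMEM to test compound in DMSO for 72 h at 37 °C, 5% CO2. CellTiterGlo luminescence was read after 30 min. Three independent experiments were run. LD50 came from a variable-slope log(inhibitor) versus normalized response fit.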

SmHDAC8 [3] = biological target: T2, SmHDAC8 (Schistosoma mansoni, UniProt A5H660); experiment: SmHDAC8 enzymatic activity inhibition; type: biochemical; settings: for enhancement in potency toward SmHDAC8: NF2883 with respect to NF2453, NF2889 with respect to NF2452
T2 sequence (A5H660 1-440): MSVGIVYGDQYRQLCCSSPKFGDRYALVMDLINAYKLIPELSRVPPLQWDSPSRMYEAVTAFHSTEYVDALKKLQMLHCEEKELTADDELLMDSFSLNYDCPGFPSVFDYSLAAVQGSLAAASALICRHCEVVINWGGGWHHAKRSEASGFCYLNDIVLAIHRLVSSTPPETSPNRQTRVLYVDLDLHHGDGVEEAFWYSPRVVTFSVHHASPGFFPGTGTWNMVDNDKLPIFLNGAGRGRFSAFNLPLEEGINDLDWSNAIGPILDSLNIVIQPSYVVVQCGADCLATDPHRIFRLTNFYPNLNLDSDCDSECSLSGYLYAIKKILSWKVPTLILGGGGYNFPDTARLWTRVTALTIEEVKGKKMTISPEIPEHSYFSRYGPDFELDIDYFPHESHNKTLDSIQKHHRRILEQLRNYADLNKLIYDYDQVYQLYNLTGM

SmHDAC8 [4] = biological target: T2, SmHDAC8; experiment: Binding to SmHDAC8 by quenching of intrinsic fluorescence
Method in brief: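 Recombinant His6-tagged SmHDAC8 was expressed in E. coli BL21(DE3) and used at 0.125 μM in 50 mM Tris pH 8.0, 150 mM KCl, 100 μM DTT. It was titrated with test compound from 1.6 nM to 125 μM, with 5 min stirred equilibration per addition at 25 °C. Intrinsic fluorescence quenching was read at 340 nm (excitation 280 nm), averaging 4–5 accumulations. Ki came from a quadratic 1:1 binding fit.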

[5] = tested on: S. mansoni adult worm pairs; experiment: Adult worm pairs viability assay; type: cell-based, Schistosoma mansoni; settings: for reduction of adult worm pairs viability: day 7; for adult worm pairs viability: 24 h
Method in brief: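 Five adult worm pairs per sample were held in complete DMEM. Test compound was added once at 10, 20 or 50 μM, with no medium addition or replacement, against a DMSO vehicle control. Worms were scored 0–3 daily under a stereomicroscope for 7 days. The sample score was the sum of worm scores divided by worm number, expressed as percent relative to DMSO. Three experiments were run.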

hHDAC8 [6] = biological target: T1, hHDAC8; experiment: Steady-state enzyme kinetics of hHDAC8 with fixed inhibitor concentration; type: biochemical; settings: for type of inhibition of hHDAC8: from steady-state kinetics
Method in brief: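 Commercial recombinant human HDAC8 from the Fluor-de-Lys kit was run with varied Fluor-de-Lys acetylated peptide-AMC substrate. Reactions contained vehicle or a fixed test compound concentration. Steady-state parameters came from Michaelis–Menten nonlinear regression.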

SmHDAC8 W198A mutant = biological target: T3, SmHDAC8 W198A mutant (Schistosoma mansoni, UniProt A5H660, W198A); experiment: Fluorescence emission spectra of SmHDAC8 W198A mutant with inhibitors; type: binding; settings: inhibitor 25 μM, excitation 280 and 298 nm
T3 sequence (A5H660 1-440 W198A): T2 sequence (A5H660 1-440) with W198A
Method in brief: (§1)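 WT SmHDAC8 or the W198A mutant (made by site-directed mutagenesis and expressed in E. coli) was used at 0.125 μM in 10 mM Tris pH 8.0, 150 mM KCl, 5 mM DTT. Protein was preincubated 15 min at 25 °C with 25 μM test compound, with a DMSO reference and enzyme-free blanks. Emission spectra were recorded after 280 and 298 nm excitation, averaging 4–5 accumulations. Some runs included 2 mM Na/K-tartrate.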

WT SmHDAC8 = biological target: T4, WT SmHDAC8 (Schistosoma mansoni, UniProt A5H660); experiment: Fluorescence emission spectra of WT SmHDAC8 with inhibitors; type: binding; settings: inhibitor 25 μM, excitation 280 and 298 nm
T4 sequence (A5H660 1-440): T2 sequence (A5H660 1-440)
Method in brief: as §1

SmHDAC8 WT = biological target: T5, SmHDAC8 WT (Schistosoma mansoni, UniProt A5H660); experiment: Steady-state enzyme kinetics of SmHDAC8 with fixed inhibitor concentration; type: biochemical; settings: for type of inhibition of SmHDAC8: from steady-state kinetics and IC50 at different substrate concentrations
T5 sequence (A5H660 1-440): T2 sequence (A5H660 1-440)
Method in brief: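 SmHDAC8 (0.425 μM) was preincubated 15 min at 25 °C with DMSO, 5 μM or 1 μM test compound. Timed aliquots were quenched with TSA/trypsin. Initial rates came from product versus time via standard curve and were fitted to Michaelis–Menten. Two to four independent experiments were run.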

[7] = tested on: acetylation of lysine residues within histone proteins of S. mansoni adult worm pairs; experiment: Histone K-acetylation Western blot on adult worm pairs; type: cell-based, Schistosoma mansoni
Method in brief: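 Ten adult worm pairs were treated 24 or 72 h with test compound at concentrations taken from viability curves. Positive controls were TSA 1 μM and a reference HDAC inhibitor 20 μM; DMSO was the negative control. Lysis buffer contained 5 mM sodium butyrate. Histone-enriched fractions were run on 15% SDS-PAGE and blotted with anti-acetyl-lysine (1:4000) and anti-α-tubulin (1:5000), with Ponceau calibration. Acetyl-lysine densitometry was normalized to tubulin, then to DMSO.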

Row | SMILES | IC50 (hHDAC8 [1]) [µM] | enhancement in potency toward hHDAC8 (hHDAC8 [1]) | LD50 on schistosomula [2] | enhancement in potency toward SmHDAC8 (SmHDAC8 [3]) | Ki (SmHDAC8 [4]) [µM] | reduction of adult worm pairs viability ([5]; 10 μM) | reduction of adult worm pairs viability ([5]; 20 μM) | adult worm pairs viability ([5]; 50 μM) | type of inhibition of hHDAC8 (hHDAC8 [6]) | fluorescence signal of SmHDAC8 W198A mutant with respect to control (SmHDAC8 W198A mutant) | fluorescence signal of WT SmHDAC8 with respect to control (WT SmHDAC8) | type of inhibition of SmHDAC8 (SmHDAC8 WT) | also measured
1 | CN1CCC2(CC1)c1ccccc1N(Cc1ccc(C(=O)NO)s1)C2c1ccc(Cl)cc1 (stereo not drawn) [NF2883, 5-((2-(4-chlorophenyl)-1′-methylspiro[indoline-3,4′-piperidin]-1-yl)methyl)-N-hydroxythiophene-2-carboxamide] | 0.16 ± 0.02 | about 20 fold | 26.2 ± 1.1 µM | about 20 fold | 0.13 ± 0.05 | 50% | almost complete death | immediate loss of viability |  |  |  |  | 
2 | O=C(NO)c1ccc(Cn2c3c(c4cc(Br)ccc42)SC(c2ccccc2)C3)s1 (stereo not drawn) [NF2886, 5-((7-Bromo-2-phenyl-2,3-dihydro-4H-thieno[3,2-b]indol-4-yl)methyl)-N-hydroxythiophene-2-carboxamide] | 3.14 ± 0.57 |  | ~60 µM and 59.9 ± 4.9 µM |  | 9.7 ± 7.2 | ineffective | ~50% |  | competitive | quenching | quenched | competitive inhibitor | kcat (hHDAC8 [6]; hHDAC8 with 5 μM NF2886): 0.012 ± 0.004 s⁻¹; increase of IC50 with 150 μM substrate versus 50 μM (SmHDAC8 [3]; SmHDAC8): ~2 fold; reduction of adult worm pairs viability ([5]; 50 μM): ~50%; kcat (SmHDAC8 WT; SmHDAC8 with 5 μM NF2886): 0.017 ± 0.003 s⁻¹; increment of KM versus vehicle (SmHDAC8 WT; SmHDAC8 with 5 μM inhibitor): > 3 fold
3 | CN1CCC2(CC1)c1ccccc1N(Cc1ccc(C(=O)NO)s1)C2c1cccc(Cl)c1 (stereo not drawn) [NF2889, 5-((2-(3-Chlorophenyl)-1′-methylspiro[indoline-3,4′-piperidin]-1-yl)methyl)-N-hydroxythiophene-2-carboxamide] | 1.32 ± 0.07 | 2 fold | 26.2 ± 1.6 µM | 6 fold | 0.6 ± 0.2 | 50% | almost complete death | immediate loss of viability | competitive | no quenching | quenched | mixed-type inhibition | kcat (hHDAC8 [6]; hHDAC8 with 2 μM NF2889): 0.011 ± 0.005 s⁻¹; kcat (SmHDAC8 WT; SmHDAC8 with 1 μM NF2889): 0.007 ± 0.003 s⁻¹; increase of lysine acetylation signal versus DMSO ([7]; 5 μM for 72 h): 11 fold; increase of lysine acetylation signal versus DMSO ([7]; 10 μM for 24 h): 6.5 fold
4 | CC(/C=C/C(=O)NO)=C\[C@@H](C)C(=O)c1ccc(N(C)C)cc1 [TSA, Trichostatin A, reference compound] |  |  |  |  |  |  |  |  |  |  |  |  | increase of K-acetylation to tubulin ratio versus control ([7]; 1 μM, positive control): About 10 fold
